Most compounds without a hit are left out; they make up all but 1.4% or so of the library.
PvdQ acylase – P. aeruginosa PvdQ acylase inhibitors, primary screen, biochemical, fluorescence, plate reader and imaging, single point; PvdQ acylase [Pseudomonas aeruginosa LESB58]; purified PvdQ acylase; inhibition, % at 10 µM; 0.063% of 340,000 active; AID 488965, 2010; in the data active means inhibition above about 30%, passing the limit was not always enough;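 further: 0% = vehicle neutral wells and 100% = reference inhibitor wells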
DYRK1A inh – rat Dyrk1A kinase inhibitors, primary screen, biochemical, single point, plate reader | Dual specificity tyrosine-phosphorylation-regulated kinase 1A (Rattus norvegicus), Q63470 | ADP-Glo luminescence, NFATc1 peptide | inhibition, % at 12.5 µM | 0.43% of 310,000 active | AID 504441, 2011; in the data active means inhibition above about 50%;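 further: plate controls were vehicle with enzyme for no effect and no enzyme for full effect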
CAL PDZ FP-1 – CAL PDZ peptide-binding inhibitors, primary screen, biochemical, fluorescence polarization, Cer-tagged CAL PDZ, HTS | Golgi-associated PDZ and coiled-coil motif-containing protein (Homo sapiens), Q9HD26 | purified CAL PDZ, TMR-peptide fluorescence polarization, 1 h | inhibition, % at 20 µM | 0.02% of 330,000 active | AID 504414, 2011;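 active means highest replicate inhibition of at least 40%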;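 further: plate controls were DMSO neutral control wells for no effect and unlabeled competitor peptide control wells for full effect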
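Material: tagged CAL PDZ domain; buffer or medium: 25 mM sodium phosphate pH 7.4, 150 mM NaCl, TCEP, IgG, Thesit; compound dosing: single point, 20 µM; schedule: 1 h incubation at room temperature before polarization reading; measured by: FP readout, S and P plane fluorescence; read-out basis: percent inhibition from loss of millipolarization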
CAL PDZ FP-2 – untagged CAL PDZ binding inhibitors, primary screen, biochemical, fluorescence polarization, HTS; purified CAL PDZ, TMR-peptide fluorescence polarization, 1 h; Golgi-associated PDZ and coiled-coil motif-containing protein (Homo sapiens), Q9HD26; 0.92% of 300,000 active; inhibition, % at 24.9 µM;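 active means mean inhibition of at least 30% with at least half of replicates also reaching 30%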;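 further: 0% = DMSO neutral control and 100% = excess unlabeled competitor peptide PRC23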
Tb MetRS inh – T. brucei MetRS inhibitors, primary screen, biochemical, luminescence; 0.4% of 360,000 active; AID 624268, 2012; purified T. brucei MetRS, ATP depletion, Kinase-Glo luminescence; inhibition, % at 11.9 µM; methionyl-tRNA synthetase (Trypanosoma brucei brucei);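 active means inhibition above a per-plate cutoff of the control wells' mean inhibition plus 3 SD, cut at about 5.5% in these data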;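 further: 0% = DMSO wells median and 100% = median of wells with control inhibitor compound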
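technique = Kinase-Glo luminescence, ATP depletion format | system = purified MetRS (methionyl-tRNA synthetase) enzyme from Trypanosoma brucei | timing = 15 min preincubation, 2 h reaction, all 25 °C | evaluation = percent inhibition versus plate control medians | dosing = single dose, 11.9 µM final nominal, 0.9% final DMSO | also added = substrates ATP, L-methionine and bulk Escherichia coli tRNA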
CDK5 inh – inhibitors of human CDK5/p35 kinase, primary screen, biochemical, single concentration; Cyclin-dependent kinase 5 (Homo sapiens) + Cyclin-dependent kinase 5 activator 1 (Homo …; AID 488839, 2010; 0.01% of 330,000 active; inhibition, % at 10 µM; Recombinant CDK5/p35, ADP-Glo luminescence, 60 min;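 active means highest replicate inhibition of at least 50% and at least 75% of replicates reaching 50%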;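 further: plate controls were DMSO neutral control for no effect and GW8510 at 10 µM for full effect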
Target sequence (Q00535 whole entry, looked up): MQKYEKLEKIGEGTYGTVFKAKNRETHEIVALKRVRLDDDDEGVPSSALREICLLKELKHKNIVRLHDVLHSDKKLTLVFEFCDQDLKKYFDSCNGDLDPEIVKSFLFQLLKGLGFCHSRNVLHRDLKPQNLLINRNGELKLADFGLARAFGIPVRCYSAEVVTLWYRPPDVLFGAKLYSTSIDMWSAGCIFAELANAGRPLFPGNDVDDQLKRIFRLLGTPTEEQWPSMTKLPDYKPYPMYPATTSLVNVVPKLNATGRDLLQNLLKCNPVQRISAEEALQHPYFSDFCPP
Target sequence (Q15078 whole entry, looked up): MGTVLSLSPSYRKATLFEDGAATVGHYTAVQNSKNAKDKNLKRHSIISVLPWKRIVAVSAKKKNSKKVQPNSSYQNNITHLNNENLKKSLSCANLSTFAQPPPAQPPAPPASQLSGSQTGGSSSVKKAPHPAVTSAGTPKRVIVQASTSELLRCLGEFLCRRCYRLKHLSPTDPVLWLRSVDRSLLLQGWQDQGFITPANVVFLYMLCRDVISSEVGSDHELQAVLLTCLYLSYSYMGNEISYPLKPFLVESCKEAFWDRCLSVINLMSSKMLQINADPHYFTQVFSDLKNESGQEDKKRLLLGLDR
Tb MetRS conf – T. brucei MetRS inhibitors, confirmation, biochemical, luminescence | inhibition, % at 11.9 µM | shares compounds with Tb MetRS inh | T. brucei MetRS enzyme, luminescence (ATP depletion) | 93% of 1,400 active | AID 624412, 2012; in the data active means inhibition above about 7%
Jurkat cytotox – Jurkat T cell cytotoxicity, cytotoxicity control for T. brucei MetRS inhibitor project, luminescence, high throughput. inhibition, % at 8.3 µM. AID 624413, 2012. Jurkat cells viability, ATP luminescence. 12% of 1,400 active. shares compounds with Tb MetRS inh; in the data active means inhibition above about 15%;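 further: 0% = vehicle and 100% = reference inhibitor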
TbMetRS FP orth – T. brucei MetRS inhibitors, orthogonal assay for T. brucei MetRS inhibitor project, biochemical, fluorescence polarization; purified T. brucei MetRS; shares compounds with Tb MetRS inh; AID 651607, 2012; inhibition, % at 11.9 µM; 44% of 1,400 active; in the data active means inhibition above about 17%;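 further: 0% = vehicle wells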
Active calls of the source: *; nt = not tested or not shown.

SMILES	PvdQ acylase	DYRK1A inh	CAL PDZ FP-1	CAL PDZ FP-2	Tb MetRS inh	CDK5 inh	Tb MetRS conf	Jurkat cytotox	TbMetRS FP orth
CN(c1cccc(F)c1)c1cc2c(c3c1ccn3C)C1CCC2O1 (stereo unspecified)	nt	nt	nt	nt	0	nt	nt	nt	nt
CC(C)NC(=O)C1(C)CSCC(=O)N1Cc1ccco1 (stereo unspecified)	nt	nt	nt	nt	0	nt	nt	nt	nt
O=C(NCCc1ccccc1)c1cc(S(=O)(=O)N2CCCCC2)c[nH]1	nt	nt	nt	nt	4	nt	nt	nt	nt
CC(C)(C)OC(=O)N1CCC[C@H]1C(=O)NCc1ccc(Cl)cc1Cl	-9	-3	-1	-3	5.7*	1	14*	1	2
O=C(Nc1ccc(S(=O)(=O)Nc2cnc3ccccc3n2)cc1)c1ccc(Cl)c([N+](=O)[O-])c1	1	9	-2	1	12*	-1	24*	-1	7
O=S(=O)(/N=C(\c1ccc(F)cc1)N1CCOCC1)c1ccccc1	nt	nt	nt	nt	0	nt	nt	nt	nt
COc1ccc(/C=N/NC(=O)c2cnccn2)c(OC)c1OC	6	-3	-1	-4	-1	0	nt	nt	nt
CCc1ccc(NC(=O)Cn2c(=O)oc3cc(S(=O)(=O)N4CCOCC4)ccc32)cc1	-16	17	0	nt	15*	-2	12*	1	5
c1ccc2c(c1)CCN(c1ncnc3c1[nH]c1ccccc13)C2	-7	15	-1	-3	13*	0	9.1*	46*	10
COC(=O)[C@@]12C[C@@H](CC(=O)N3CCCCC3)C(=O)N(Cc3ccccc3)C1=CCC(C)(C)C2	nt	nt	nt	nt	0	nt	nt	nt	nt
O=C(O)CCCn1c(O)c(C=C2N=c3ccccc3=N2)sc1=S	-13	0	0	1	29*	1	44*	9	20*
O=C(NCCc1nc2ccccc2[nH]1)/C(=C/c1ccc2c(c1)OCO2)NC(=O)c1ccccc1	-8	5	-1	-3	6.4*	-2	9.6*	1	2
Cc1cc(NS(=O)(=O)c2ccc(NC(=S)NC(=O)c3ccc(F)cc3)cc2)no1	12	24	0	-4	0	0	nt	nt	nt
COc1ccc(N/C=C2\CCOC2=O)cc1	12	8	-1	nt	-1	7	nt	nt	nt
O=C1CCC(=O)N1OCCCOc1ccc(Br)cc1Cl	-23	11	0	-4	7.0*	0	15*	-1	33*
Nc1nc2ccccc2n1CCOc1ccc(Cl)cc1	9	3	0	-2	26*	1	45*	2	22*
CCN(C)C1CN(Cc2cn(Cc3cc(C)cc(C)c3)nn2)S(=O)(=O)C1 (stereo unspecified)	nt	nt	nt	nt	-1	nt	nt	nt	nt
C=CCNc1ncnc2c1[nH]c1ccc(C)cc12	7	nt	-5	-2	11*	0	22*	14	12
CN(CC(=O)Nc1cccc(F)c1)C(=O)c1cc(S(=O)(=O)N(C)C)ccc1N1CCCC1	-2	3	-2	-2	10*	1	27*	3	10
CN(C)c1ccc(/C=[N+](\[O-])C2N(c3ccccc3)C(=S)SC2(C)C)cc1 (stereo unspecified)	-22	6	0	-4	-1	-7	nt	nt	nt
Cc1cc(=O)c2cc(Br)ccc2[nH]1	-13	40	nt	0	6.0*	1	7.5*	7	8
O=c1[nH][nH]c2c1C(c1ccc(Cl)c(Cl)c1)OC(CCc1ccccc1)C2 (stereo unspecified)	nt	nt	nt	nt	0	nt	nt	nt	nt
COc1cccc(-n2sc3c(c2=S)-c2cc(OC)ccc2NC3(C)C)c1	-5	-3	-1	-7	0	0	nt	nt	nt
CN(C)c1cc(Cl)c2nonc2c1N	-8	2	0	nt	5.7*	-2	4	0	2
C=CCc1cccc(/C=N/n2cnnc2)c1O	11	0	0	0	-1	3	nt	nt	nt
SMILES	PvdQ acylase	DYRK1A inh	CAL PDZ FP-1	CAL PDZ FP-2	Tb MetRS inh	CDK5 inh	Tb MetRS conf	Jurkat cytotox	TbMetRS FP orth
CSC[C@H]1CN(Cc2cccnc2)C(=O)[C@@H]1CC(=O)Nc1ccc(Br)cc1	nt	nt	nt	nt	69*	nt	82*	-7	51*
O=C(NCc1nc2ccccc2[nH]1)C1=C[C@H](c2ccccc2)C[C@H](OCCCCO)O1	-14	-1	-1	19	39*	2	74*	-5	45*
O=C(Cn1c(NCCO)nc2ccccc21)c1ccc([N+](=O)[O-])cc1	-27	0	nt	-6	20*	-1	3	6	7
N#Cc1cccc(C2CC(OCCF)=CC(=O)O2)c1 (stereo unspecified)	nt	nt	nt	nt	0	nt	nt	nt	nt
CCOC(=O)C1CCCN(CCc2ccccc2)C1 (stereo unspecified)	-3	-1	-1	nt	0	-1	nt	nt	nt
O=C(Nc1ccc(Cl)cc1)Nc1ccc(S(=O)(=O)Nc2ncccn2)cc1	-7	-1	-2	-2	6.2*	-5	8.4*	-1	2
COc1cc(/C=N/Nc2nc3ccccc3[nH]2)ccc1O	-10	-4	3	2	7.9*	12	15*	15	32*
O=C(Nc1ccccc1)Nc1ccc(S(=O)(=O)N2CCCCC2)cc1	-13	1	-7	0	7.8*	-2	15*	7	23*
Cc1[nH]c(C)c(S(=O)(=O)Nc2cccc(Cl)c2C)c1C(=O)N1CCCCC1	-13	4	-1	-6	24*	1	41*	1	20*
Cc1cccc(CC(Cc2nc3ccccc3[nH]2)c2nc3ccccc3[nH]2)c1 (stereo unspecified)	-16	-10	-3	-1	8.4*	3	21*	10	9
COc1ccc(NC(=O)C2Cc3c(-c4cccc(NC(C)=O)c4)ccnc3O2)cn1 (stereo unspecified)	nt	nt	nt	nt	0	nt	nt	nt	nt
OC[C@@H]1CN(Cc2ccncc2)C[C@H](n2cnc3c(NC4CCCC4)ncnc32)O1	nt	nt	nt	nt	0	nt	nt	nt	nt

Screening results (PubChem BioAssay)
